How the values were obtained:
[1] = folding enthalpy; higher = less favourable; fluorescence melt of hairpins on a sequencing array, two-state fit; conditions: sodium 0.088 M
Outline: (§1)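 Hairpins were imaged by Cy3 fluorescence on a sequenced MiSeq flow cell with annealed Cy3 and quencher oligos, in 50 mM Na-HEPES pH 8.0, 25 mM NaCl, in 2.5 °C steps up to 60 °C. Bootstrapped two-state fits of normalised signals gave melting temperature and folding enthalpy. Four replicates were combined by inverse variance, and fitted temperatures were raised by 9.35 °C to match UV melts.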

[2] = melting temperature; fluorescence melt of hairpins on a sequencing array, two-state fit, raised by 9.35 °C to match UV melts; conditions: sodium 0.088 M
Outline: as §1

Sequence	folding enthalpy [1]	Tm [2]
GTCGTGCGAAAGCAGAC (((.(((....))))))	-21.2 kcal/mol	56.5 °C
GTCGTGGGAAACCACAAC ((.((((....)))).))	-15.7 kcal/mol	40.3 °C
GTCGTGGGAAACCATGAC (((.(((....))).)))	-45.9 kcal/mol	52.5 °C
GTCGTTACGAAAGTAGAC (((..(((....))))))	-29.1 kcal/mol	44.8 °C
GTCGTTGCGAAAGCAGAC (((..(((....))))))	-21.1 kcal/mol	49.2 °C
GTCTAAGGAAACTTAGGC (.(((((....))))).)	-25.5 kcal/mol	38.1 °C
GTCTACACGAAAGTGGAC (((..(((....))))))	-14.1 kcal/mol	37.2 °C
GTCTACGAAAGTAAAGAC ((((((....)))..)))	-23.8 kcal/mol	37.3 °C
GTCTACGAAAGTAGAGAC ((((((....)))..)))	-12.8 kcal/mol	40.1 °C
GTCTACGAAAGTAGCGAC ((((((....)))..)))	-17.6 kcal/mol	47 °C
GTCTACGAAAGTATGAC ((((((....))).)))	-23.8 kcal/mol	42.3 °C
GTCTACGGAAACATAGAC (((((.(....).)))))	-27.1 kcal/mol	31 °C
GTCTACGGAAACGTGGAC (((.(((....))).)))	-39.8 kcal/mol	53.1 °C
GTCTAGCCGAAAGGCGAC (((..(((....))))))	-10.8 kcal/mol	43.1 °C
GTCTAGGGAAACTTAGAC (((((.(....).)))))	-36.3 kcal/mol	37.4 °C
GTCTATCGAAAGATTGAC (((.(((....))).)))	-35.1 kcal/mol	46.3 °C
GTCTATGGAAACATGGAC (((.(((....))).)))	-31.1 kcal/mol	45.6 °C
GTCTCACGAAAGTGTGAC (((.(((....))).)))	-43.4 kcal/mol	53.8 °C
GTCTCAGGAAACTGAGAC (((((((....)))))))	-46.1 kcal/mol	59.5 °C
GTCTCAGGAAACTGGGAC (((.(((....))).)))	-35.6 kcal/mol	49.8 °C
GTCTCCCGAAAGGGTGAC (((.(((....))).)))	-31.1 kcal/mol	56.5 °C
GTCTCCGAAAGGAACGAC ((((((....)))..)))	-23.5 kcal/mol	36.3 °C
GTCTCCGAAAGGAAGAC ((((((....))).)))	-27.2 kcal/mol	52.1 °C

Sequence	folding enthalpy [1]	Tm [2]
GTCTCCGAAAGGACAGAC ((((((....)))..)))	-17.3 kcal/mol	37.2 °C
GTCTCCGAAAGGACCGAC ((((((....)))..)))	-16.9 kcal/mol	28.2 °C
GTCTCCGAAAGGAGAGAC ((((((....)))..)))	-11.4 kcal/mol	48 °C
GTCTCCGAAAGGATCGAC ((((((....)))..)))	-14.7 kcal/mol	31.4 °C
GTCTCCGAAAGGATGGAC ((((((....)))..)))	-17.6 kcal/mol	35.2 °C
GTCTCCGGAAACGGAAAC ((.((((....)))).))	-16.2 kcal/mol	36.3 °C
GTCTCGCCGAAAGGCGAC (((..(((....))))))	-6.03 kcal/mol	39.5 °C
GTCTCGGGAAACCGAGGC (.(((((....))))).)	-29 kcal/mol	57.6 °C
GTCTCGGGAAACTGAGAC (((((.(....).)))))	-42.9 kcal/mol	51.5 °C
GTCTCTGGAAACAGAGAC (((((((....)))))))	-42.5 kcal/mol	62.8 °C
GTCTGAACGAAAGTTGAC (((..(((....))))))	-16.4 kcal/mol	31.7 °C
GTCTGAGGAAACTTAGAC ((((.((....)).))))	-30.7 kcal/mol	39.9 °C
GTCTGCGAAAGCACGAC ((((((....))).)))	-21.5 kcal/mol	50.2 °C
GTCTGCGAAAGCAGCGAC ((((((....)))..)))	-12.5 kcal/mol	60.6 °C
GTCTGCGAAAGCATTGAC ((((((....)))..)))	-14 kcal/mol	40.2 °C
GTCTGCGGAAACGCAAAC ((.((((....)))).))	-15.2 kcal/mol	38 °C
GTCTGCGGAAACGTAGGC (.((.((....)).)).)	-26.7 kcal/mol	42.4 °C
GTCTGGACGAAAGTCGAC (((..(((....))))))	-17.6 kcal/mol	38.4 °C
GTCTGGCGAAAGCCGGAC (((.(((....))).)))	-25.6 kcal/mol	69 °C
GTCTGGGGAAACCCAAAC ((.((((....)))).))	-14.3 kcal/mol	31.8 °C
GTCTGTCCGAAAGGAGAC (((..(((....))))))	-15.1 kcal/mol	31.3 °C
GTCTTCCGAAAGGATGAC (((.(((....))).)))	-42.4 kcal/mol	53.1 °C
GTCTTCGAAAGAAAGAC ((((((....))).)))	-21.8 kcal/mol	42.6 °C

Sequence	folding enthalpy [1]	Tm [2]
GTCTTCGAAAGAACAGAC ((((((....)))..)))	-16.6 kcal/mol	28.3 °C
GTCTTCGAAAGAAGAC ((((((....))))))	-30.3 kcal/mol	62.4 °C
GTCTTGGGAAACCAGGAC (((.(((....))).)))	-30.3 kcal/mol	47.2 °C
GTCTTGGGAAACTAAGGC (.(((.(....).))).)	-19.4 kcal/mol	29 °C
GTCTTTCCGAAAGGAGAC (((..(((....))))))	-10.6 kcal/mol	29.2 °C
GTCTTTGCGAAAGCAGAC (((..(((....))))))	-16.3 kcal/mol	34.6 °C
GTCTTTGGAAACAAAGGC (.(((((....))))).)	-29.3 kcal/mol	46.6 °C
GTGAAAGAAATTTCAC ((((((....))))))	-29.4 kcal/mol	44.3 °C
GTGAAAGGAAACTTTTAC ((.((((....)))).))	-22.9 kcal/mol	31.3 °C
GTGAACGAAAGTTACAC ((((((....))).)))	-17.7 kcal/mol	38.8 °C
GTGAACGAAAGTTATCAC ((((((....)))..)))	-13.2 kcal/mol	31 °C
GTGAACGAAAGTTCTCAC ((((((....)))..)))	-14.3 kcal/mol	35 °C
GTGAACGAAAGTTGCCAC ((((((....)))..)))	-9.75 kcal/mol	25.9 °C
GTGAACGCGAAAGCGCAC (((..(((....))))))	-14.8 kcal/mol	42.3 °C
GTGAACGGAAACGTTCGC (.(((((....))))).)	-28.9 kcal/mol	56.9 °C
GTGAAGGAAACTTCAC ((((((....))))))	-32.5 kcal/mol	54.1 °C
GTGAATCGAAAGATACAC (((.(((....))).)))	-27.9 kcal/mol	46.9 °C
GTGAATGGAAACACTCAC ((((.((....)).))))	-24.6 kcal/mol	34.4 °C
GTGAATGGAAACATTCGC (.(((((....))))).)	-25.4 kcal/mol	49.9 °C
GTGACACGAAAGTGACAC (((.(((....))).)))	-39.7 kcal/mol	58.7 °C
GTGACACGAAAGTGCCAC (((.(((....))).)))	-40.1 kcal/mol	56.3 °C
GTGACAGAAATGTCAC ((((((....))))))	-35.7 kcal/mol	57.6 °C

Reference: the array DNA melting data of Ke et al. (doi:10.1101/2024.01.08.574731)
